Source: ChEMBL document CHEMBL2407048, “Novel synthetic acridine derivatives as potent DNA-binding and apoptosis-inducing antitumor agents” (Bioorg Med Chem, 2013)
Activity calls are given as the source filed them. The rule behind the calls is not given here.

Key:
[1] = system: K562; experiment: Induction of apoptosis in human K562 cells assessed as decrease in BCL-XL level at 2.5 uM after 48 hrs by Western blot analysis; type: functional, cell-based
Outline: (§1)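 K562 cells in 6 cm dishes treated 48 h at several concentrations, then lysed on ice 0.5 h and spun at 20,000g. Protein measured by BCA, run on 15% SDS-PAGE and transferred to PVDF. Membrane blocked in 5% BSA/TBS with Na₃VO₄ and NaF, primary antibody 2 h at room temperature, chemiluminescent detection of cleaved caspase-3/7/9, BAX and BCL-XL.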

[2] = system: K562; experiment: Induction of apoptosis in human K562 cells assessed as increase in Bax level at 2.5 uM after 48 hrs by Western blot analysis; type: functional, cell-based; outline: as §1
[3] = system: K562; experiment: Induction of apoptosis in human K562 cells assessed as activation of caspase-9 after 48 hrs by Western blot analysis; type: functional, cell-based; outline: as §1
[4] = system: K562; experiment: Induction of apoptosis in human K562 cells assessed as caspase-7 cleavage at 2.5 uM after 48 hrs by Western blot analysis; type: functional, cell-based; outline: as §1
[5] = system: K562; experiment: Induction of apoptosis in human K562 cells assessed as caspase-3 cleavage at 2.5 uM after 48 hrs by Western blot analysis; type: functional, cell-based; outline: as §1
[6] = system: K562; experiment: Induction of apoptosis in human K562 cells after 48 hrs by annexin V-FITC/propidium iodide staining-based flow cytometric analysis; type: functional, cell-based
[7] = system: K562; experiment: Induction of apoptosis in human K562 cells assessed as early apoptotic cells at 2.5 uM after 48 hrs by annexin V-FITC/propidium iodide staining-based flow cytometric analysis (reference value: 2.1%); type: functional
[8] = system: K562; experiment: Induction of apoptosis in human K562 cells assessed as early apoptotic cells at 1 uM after 48 hrs by annexin V-FITC/propidium iodide staining-based flow cytometric analysis (reference value: 2.1%); type: functional
[9] = system: K562; experiment: Induction of apoptosis in human K562 cells assessed as early apoptotic cells at 0.5 uM after 48 hrs by annexin V-FITC/propidium iodide staining-based flow cytometric analysis (reference value: 2.1%); type: functional
[10] = system: K562; experiment: Induction of apoptosis in human K562 cells assessed as late apoptotic cells at 2.5 uM after 48 hrs by annexin V-FITC/propidium iodide staining-based flow cytometric analysis (reference value: 1.22%); type: functional
[11] = system: K562; experiment: Induction of apoptosis in human K562 cells assessed as late apoptotic cells at 1 uM after 48 hrs by annexin V-FITC/propidium iodide staining-based flow cytometric analysis (reference value: 1.22%); type: functional
[12] = system: K562; experiment: Induction of apoptosis in human K562 cells assessed as late apoptotic cells at 0.5 uM after 48 hrs by annexin V-FITC/propidium iodide staining-based flow cytometric analysis (reference value: 1.22%); type: functional
[13] = biological target: T1, DNA topoisomerase 1 (Homo sapiens) (UniProt P11387); experiment: Inhibition of human recombinant DNA topoisomerase-1 assessed as relaxation of pBR322 DNA at 25 uM after 30 mins by agarose gel electrophoresis
T1 sequence (whole entry): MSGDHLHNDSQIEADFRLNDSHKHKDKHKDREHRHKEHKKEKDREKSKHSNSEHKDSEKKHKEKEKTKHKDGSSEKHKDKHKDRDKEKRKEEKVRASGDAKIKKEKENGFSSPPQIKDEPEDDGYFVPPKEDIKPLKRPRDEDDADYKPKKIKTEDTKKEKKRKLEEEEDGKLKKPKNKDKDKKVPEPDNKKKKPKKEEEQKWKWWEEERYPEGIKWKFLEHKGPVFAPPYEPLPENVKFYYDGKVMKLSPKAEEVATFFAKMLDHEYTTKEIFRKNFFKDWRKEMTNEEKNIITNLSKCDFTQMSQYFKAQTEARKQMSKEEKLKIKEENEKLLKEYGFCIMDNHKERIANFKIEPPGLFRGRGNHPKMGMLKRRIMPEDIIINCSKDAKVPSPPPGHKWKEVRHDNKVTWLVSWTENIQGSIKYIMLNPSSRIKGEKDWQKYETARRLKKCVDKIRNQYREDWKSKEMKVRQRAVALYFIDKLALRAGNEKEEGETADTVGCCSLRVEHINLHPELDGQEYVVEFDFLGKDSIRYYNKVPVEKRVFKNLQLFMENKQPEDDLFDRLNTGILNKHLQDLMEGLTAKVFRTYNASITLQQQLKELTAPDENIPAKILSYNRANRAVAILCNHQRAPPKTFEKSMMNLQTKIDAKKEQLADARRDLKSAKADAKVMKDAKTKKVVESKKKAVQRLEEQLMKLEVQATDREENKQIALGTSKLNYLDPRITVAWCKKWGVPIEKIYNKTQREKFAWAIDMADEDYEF

[14] = system: DNA; experiment: Binding affinity to calf thymus DNA at 40 to 80 uM by CD spectra analysis; type: nucleic-acid assay; conditions: Bos taurus
Outline: (§2)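 CD spectra of ct DNA (40 μM) with compound at 0, 40 or 80 μM, in 10 mM Tris/10 mM NaCl pH 7.0, at room temperature in a 0.1 cm quartz cell. Each spectrum is the average of three scans with the buffer scan subtracted.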

[15] = system: DNA; experiment: Effect on calf thymus DNA conformation at 40 to 80 uM by CD spectra analysis; type: nucleic-acid assay; conditions: Bos taurus; outline: as §2
[16] = system: DNA; experiment: Binding affinity to calf thymus DNA after 5 mins by UV-vis absorption spectroscopic analysis; type: nucleic-acid assay; conditions: Bos taurus
Outline: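 ct DNA (purity A260:A280 1.86; concentration per mole phosphate from ε260 6600 M⁻¹ cm⁻¹) titrated into 50 μM compound in 10 mM Tris, 10 mM NaCl, pH 7.0. DNA 0–10 μM. Incubated 5 min, UV-vis absorption recorded in a 1.0 cm quartz cell. Kb taken as the slope-to-intercept ratio of [DNA]/(εa−εf) plotted against [DNA].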

[17] = system: DNA; experiment: Binding affinity to calf thymus DNA by fluorescence spectroscopic analysis; type: nucleic-acid assay; conditions: Bos taurus
Outline: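 Compound at 50 μM final in Tris–HCl buffer pH 7.0 (10 mM Tris, 10 mM NaCl), titrated with ct DNA at 0 to 6 μM final. Emission excited at 420 nm with a xenon arc lamp. Quenching constant Kq derived from a Stern–Volmer plot, F0/F = 1 + Kq[Q].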

[18] = system: HepG2; experiment: Cytotoxicity against human HepG2 cells assessed as growth inhibition after 48 hrs by MTT assay; type: functional, cell-based; conditions: HepG2, 48 h
Outline: (§3)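 K562 (RPMI-1640) or HepG-2 (DMEM) cells in 10% FBS with penicillin/streptomycin at 37 °C, 5% CO₂. Seeded at 1.5×10^5 cells/mL and treated 48 h at various concentrations. MTT (5 mg/mL) added for 4 h, formazan dissolved in DMSO, absorbance read at 490 nm. IC50 reported.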

[19] = system: K562; experiment: Cytotoxicity against human K562 cells assessed as growth inhibition after 48 hrs by MTT assay; type: functional, cell-based; conditions: K562, 48 h; outline: as §3

Question: With `COc1ccc2nc3ccccc3c(NCc3ccccc3)c2c1` as the compound, how does the Activity [1] read?
Answer: The Activity was “Active”.

Question: What about the Activity [2] of the same compound?
Answer: Its Activity is “Active”.

Question: And the Activity [3]?
Answer: The Activity was “Dose-dependent effect”.

Question: And the Activity [4]?
Answer: The Activity was “Active”.

Question: What about the Activity [5] of the same compound?
Answer: Its Activity is “Active”.

Question: What about the Activity [6] of the same compound?
Answer: The Activity was “Dose-dependent effect”.

Question: And the Activity [7]?
Answer: The Activity was 40.44%.

Question: And the Activity [8]?
Answer: The Activity was 37.09%.

Question: And the Activity [9]?
Answer: Its Activity is 7.23%.

Question: And the Activity [10]?
Answer: The Activity was 32.71%.

Question: What about the Activity [11] of the same compound?
Answer: Its Activity is 18.42%.

Question: What about the Activity [12] of the same compound?
Answer: Its Activity is 2%.

Question: And the inhibition [13]?
Answer: Its inhibition is “Active”.

Question: What about the Activity [14] of the same compound?
Answer: Its Activity is “Active”.

Question: What about the Activity [15] of the same compound?
Answer: The Activity was “inactive”.

Question: What about the Kb [16] of the same compound?
Answer: The Kb was 1.42 ×10⁵ /M.

Question: What about the Kq [17] of the same compound?
Answer: Its Kq is 3.5 ×10⁵ /M.

Question: And the IC50 [18]?
Answer: Its IC50 is 0.89 µM.

Question: And the IC50 [19]?
Answer: Its IC50 is 0.54 µM.

Question: For `COc1cc(C)c2nc3cc(Cl)ccc3c(NCc3ccccc3)c2c1`, which Kq [17] is on record?
Answer: Its Kq is 1.11 ×10⁵ /M.

Question: And the IC50 [18]?
Answer: The IC50 was 6.05 µM.

Question: And the IC50 [19]?
Answer: Its IC50 is 3.09 µM.

Question: `Clc1ccc2c(NCc3ccccc3)c3ccccc3nc2c1` was tested. Which Kq [17] did it give?
Answer: Its Kq is 1.33 ×10⁴ /M.

Question: What about the IC50 [18] of the same compound?
Answer: Its IC50 is 11.6 µM.

Question: What about the IC50 [19] of the same compound?
Answer: The IC50 was 9.24 µM.

Question: `COc1ccc2nc3cc(Cl)ccc3c(NCCc3ccccc3)c2c1` was tested. Which Kq [17] did it give?
Answer: Its Kq is 1.19 ×10⁵ /M.

Question: And the IC50 [18]?
Answer: The IC50 was 2.19 µM.

Question: And the IC50 [19]?
Answer: Its IC50 is 0.65 µM.

Question: Which Kq [17] does the source give for `COc1ccc2nc3cc(Cl)ccc3c(NCc3ccccc3)c2c1` here?
Answer: The Kq was 1.97 ×10⁵ /M.

Question: What about the IC50 [18] of the same compound?
Answer: The IC50 was 1.4 µM.

Question: And the IC50 [19]?
Answer: Its IC50 is 0.65 µM.

Question: How did the Kq [17] turn out when `O=C(Nc1c2ccccc2nc2ccccc12)c1ccccc1` was run?
Answer: Its Kq is less than 1 ×10⁴ /M.

Question: What about the IC50 [18] of the same compound?
Answer: The IC50 was greater than 50 µM.

Question: What about the IC50 [19] of the same compound?
Answer: The IC50 was greater than 50 µM.

Question: With `COc1ccc2nc3cc(Cl)ccc3c(NCCCc3ccccc3)c2c1` as the compound, how does the Kq [17] read?
Answer: Its Kq is 1.05 ×10⁵ /M.

Question: What about the IC50 [18] of the same compound?
Answer: The IC50 was 3.26 µM.

Question: What about the IC50 [19] of the same compound?
Answer: Its IC50 is 2.2 µM.

Question: Which results are given for `Cc1cccc2c(NCc3ccccc3)c3ccccc3nc12`?
Answer: inhibition [13]: Active; Kq [17]: 6.22 ×10⁴ /M; IC50 [18]: 3.64 µM; IC50 [19]: 4.86 µM

Question: Which IC50 [19] does the source give for `Cc1ccc(NC(=O)c2ccc(CN3CCN(C)CC3)cc2)cc1Nc1nccc(-c2cccnc2)n1` [IMATINIB] here?
Answer: The IC50 was 0.47 µM.

Question: `c1ccc(CNc2c3ccccc3nc3ccccc23)cc1` was tested. Which inhibition [13] did it give?
Answer: The inhibition was “Active”.

Question: And the Kq [17]?
Answer: The Kq was 3.71 ×10⁴ /M.

Question: What about the IC50 [18] of the same compound?
Answer: The IC50 was 6.07 µM.

Question: What about the IC50 [19] of the same compound?
Answer: The IC50 was 5.24 µM.

Question: Which IC50 [18] does the source give for `COc1cc2c(c(OC)c1OC)-c1ccc(OC)c(=O)cc1[C@@H](NC(C)=O)CC2` [COLCHICINE] here?
Answer: Its IC50 is 1.8 µM.

Question: For `c1ccc(COc2c3ccccc3nc3ccccc23)cc1`, which Kq [17] is on record?
Answer: Its Kq is less than 1 ×10⁴ /M.

Question: And the IC50 [18]?
Answer: The IC50 was greater than 50 µM.

Question: And the IC50 [19]?
Answer: The IC50 was greater than 50 µM.
